Activity calls are given as the source filed them.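 The calls were made as follows, unless noted: active = viability at or below 10% of carrier control in both of two separate runs; inconclusive = viability at or below 10% in only one of the two runs; inactive = the rest.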

Assay [1] is described as follows: reducers of endogenous Her2 protein level, primary screen, SKBR3 breast tumor cells, AlphaScreen, ATP viability (AID 461;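 active = Her2 level under about 52% in both replicate screens, with viability over 70% of control, limit read from the data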;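 as to Her2 level: lower value means less Her2 protein in the cells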;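 as to viability: percent of carrier control wells set as 100% viability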). The following applies: 18-24 h, measured here: SKBR3 viability, ATP luminescence, at 10 µM. Background: Bead proximity is the source of the signal in Alpha formats.
For assay [2], the target named is Receptor tyrosine-protein kinase erbB-2 (Homo sapiens) (UniProt P04626). The description is as above. The following applies: 18-24 h, at 10 µM, stronger effect = lower value.
Receptor tyrosine-protein kinase erbB-2 (Homo sapiens), sequence (P04626 whole entry, looked up): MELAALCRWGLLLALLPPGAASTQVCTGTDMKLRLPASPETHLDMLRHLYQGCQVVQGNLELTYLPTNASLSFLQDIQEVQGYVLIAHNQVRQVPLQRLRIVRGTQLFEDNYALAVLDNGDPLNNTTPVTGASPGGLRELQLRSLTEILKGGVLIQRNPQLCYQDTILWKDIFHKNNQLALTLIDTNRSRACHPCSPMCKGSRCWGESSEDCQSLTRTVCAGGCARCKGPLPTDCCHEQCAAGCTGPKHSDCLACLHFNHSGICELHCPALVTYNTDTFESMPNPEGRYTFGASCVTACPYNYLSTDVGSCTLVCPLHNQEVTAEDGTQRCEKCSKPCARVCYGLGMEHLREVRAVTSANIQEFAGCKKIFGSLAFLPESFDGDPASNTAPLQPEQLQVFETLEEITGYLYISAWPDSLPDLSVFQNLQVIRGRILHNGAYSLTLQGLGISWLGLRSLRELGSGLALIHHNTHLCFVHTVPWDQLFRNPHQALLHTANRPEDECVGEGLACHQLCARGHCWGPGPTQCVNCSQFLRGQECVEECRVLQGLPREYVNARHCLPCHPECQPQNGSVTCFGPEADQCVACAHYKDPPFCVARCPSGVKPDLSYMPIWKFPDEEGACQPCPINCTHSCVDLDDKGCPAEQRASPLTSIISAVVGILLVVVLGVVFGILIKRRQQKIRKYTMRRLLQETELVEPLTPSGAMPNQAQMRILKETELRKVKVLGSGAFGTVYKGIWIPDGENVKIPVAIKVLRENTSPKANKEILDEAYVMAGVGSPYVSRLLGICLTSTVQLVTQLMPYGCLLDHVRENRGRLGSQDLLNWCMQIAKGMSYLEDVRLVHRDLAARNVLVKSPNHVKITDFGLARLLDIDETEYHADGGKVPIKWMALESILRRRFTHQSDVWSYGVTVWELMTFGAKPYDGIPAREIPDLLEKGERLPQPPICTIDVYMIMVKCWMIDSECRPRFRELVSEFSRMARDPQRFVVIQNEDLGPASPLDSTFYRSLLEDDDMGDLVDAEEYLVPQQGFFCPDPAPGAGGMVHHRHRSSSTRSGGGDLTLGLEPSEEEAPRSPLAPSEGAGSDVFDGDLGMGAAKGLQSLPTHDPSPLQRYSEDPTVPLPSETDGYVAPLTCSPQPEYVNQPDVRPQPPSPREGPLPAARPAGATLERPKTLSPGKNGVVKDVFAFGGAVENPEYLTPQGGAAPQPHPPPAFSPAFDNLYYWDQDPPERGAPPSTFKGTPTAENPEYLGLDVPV
Assay [3] is described as follows: SK-BR-3 cell growth inhibitors, pilot screen, 24 h, human (AID 572).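 Also: compound exposure lasted between 18 and 24 h rather than exactly 24 h; 100% = carrier-treated control wells.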 The note with it: SK-BR-3 viability, CellTiter-Glo luminescence, at 10 µM, stronger effect = lower value. Background: Cellular ATP, detected with luciferase, serves as a proxy for viable cell number.
A short description of assay [4]: HUVEC growth inhibition – cell-based, human, primary screen (AID 575;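 active = viability at or below 30% in both replicate assays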;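 also: 100% = median of untreated cell wells with 0.1% DMSO on each plate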). The note with it: HUVEC proliferation, CellTiter-Glo luminescence, 72 h; at 10 µM; stronger effect = lower value. The essentials: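 System: primary human umbilical vein endothelial cells; Quantity: 1250 endothelial cells in each well; Buffer or medium: supplemented EBM, 2% fetal bovine serum; Doses: one dose, 10 µM final, 0.1% DMSO; Incubation: 72 h compound incubation; Technique: ATP-based CellTiter-Glo luminescent read; Evaluation: percent of median DMSO-control luminescence; Controls: vehicle and MePR control wells.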

Assay [5] in a line: growth inhibitors of H69AR lung tumor, primary screen, human, duplicate replicates (AID 580;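 active = viability at or under a set limit in both replicates, limit being median viability minus 3 SD, cut at about 48% in these data, passing the limit was not always enough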;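 also: 100% = mean luminescence of untreated wells and 0% = no signal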). The note with it: H69AR lung tumor cells viability, ATP luminescence, 72 h; at 10 µM; stronger effect = lower value.
Assay [6] in a line: reversal of MRP1-mediated doxorubicin resistance, pilot screen, H69AR cells, doxorubicin co-treatment (AID 601;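 active = viability loss from added drug above about 55%, and viability with drug at most 40%, in both replicates, limit read from the data, passing the limit was not always enough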). The following applies: CellTiter-Glo, 72 h, at 10 µM; for differential viability (reversal): stronger effect = higher value.
The nature of assay [7]: 384-well plate pilot, post-Golgi transport modulator project, inhibition of yeast transport mutant growth (AID 636; in the data active = inhibition above about 31%). The following applies: absorbance 615 nm, about 18 h, stronger effect = higher value.
Assay [8] can be described thus: growth suppression of yeast trafficking mutant, preliminary HTS, modulators of trafficking downstream of Golgi apparatus project, 1536-format plate, OD 615 nm (AID 637; in the data active = inhibition above about 30%). The following applies: yeast transport mutant growth, absorbance 615 nm, 18 h; stronger effect = higher value.
[9] abbreviates: H69AR cells + 2 uM doxorubicin, measured here: viability with 2 uM doxorubicin, stronger effect = lower value.
Where [10] appears, read: H69AR cells, compound alone cytotoxicity.

In the case of `CCOc1ccc(-c2noc(-c3ccncc3)n2)cc1OCC`, the viability in assay [1] is 99%; in assay [3] it was 99% (inactive); in assay [4], 119% (inactive); in assay [5], 86.7% (inactive); in assay [6] (setting [9]), 90.7%; in assay [6] (setting [10]), 86.7%. In assay [2], the Her2 level is 108% (inactive). Further, the differential viability (reversal) in assay [6] (H69AR cells + 2 uM doxorubicin) is -3.94% (inactive). Moreover, the inhibition in assay [7] is -6.13% (inactive); in assay [8], -1.61% (inactive).

On to `Cn1c(SCCN2CCCCC2)nnc1-c1ccccc1Br`, for which the viability in assay [1] is 94.5%; in assay [3], 94.5% (inactive); in assay [4] it was 105% (inactive); in assay [5], 105% (inactive); in assay [6] (setting [9]), 95.3%; in assay [6] (setting [10]) it was 105%. Also, in assay [2], the Her2 level is 95.5% (inactive). Besides, the differential viability (reversal) in assay [6] (H69AR cells + 2 uM doxorubicin) was 9.74% (inactive). Moreover, the inhibition in assay [7] is -4.4% (inactive); in assay [8], 5.48% (inactive).

`CCS(=O)(=O)N1CCC(C(=O)NCCc2ccc(C)cc2)CC1`: the viability was 99% in assay [1]; 99% (inactive) in assay [3]; 100% (inactive) in assay [4]; 89.3% (inactive) in assay [5]; 81.9% in assay [6] (setting [9]); 89.3% in assay [6] (setting [10]). For the same compound, the Her2 level in assay [2] was 106% (inactive). Further, the differential viability (reversal) in assay [6] (H69AR cells + 2 uM doxorubicin) was 7.41% (inactive). The inhibition in assay [7] was -2.6% (inactive); in assay [8], -9.68% (inactive).

Take `Cc1cc(C)c(S(=O)(=O)Nc2cccnc2)c(C)c1`: the viability in assay [1] was 100%; in assay [3], 100% (inactive); in assay [4], 105% (inactive); in assay [5], 97.8% (inactive); in assay [6] (setting [9]), 89.1%; in assay [6] (setting [10]) it was 97.8%. The Her2 level in assay [2] is 91% (inactive). In addition, in assay [6] (H69AR cells + 2 uM doxorubicin), the differential viability (reversal) was 8.71% (inactive). Also, the inhibition is -4.93% (inactive) in assay [7] and -0.16% (inactive) in assay [8].

On to `O=C(CS(=O)(=O)c1cn(Cc2ccc(Cl)cc2)c2ccccc12)N1CCCC1`, for which the viability was 81.5% in assay [1]; 81.5% (inactive) in assay [3]; 88.2% (inactive) in assay [4]; 79.3% (inactive) in assay [5]; 82.3% in assay [6] (setting [9]); 79.3% in assay [6] (setting [10]). Moreover, in assay [2], the Her2 level is 92% (inactive). For the same compound, the differential viability (reversal) in assay [6] (H69AR cells + 2 uM doxorubicin) was -3.04% (inactive). The inhibition in assay [7] is -5.2% (inactive); in assay [8] it was 1% (inactive).

Turning to `COC(=O)CN(c1nc(C)c(Cl)c(OC)n1)S(=O)(=O)c1ccc(C)cc1`, the viability in assay [1] is 117%; in assay [3] it was 117% (inactive); in assay [4], 86.9% (inactive); in assay [5], 84.9% (inactive); in assay [6] (setting [9]), 81.9%; in assay [6] (setting [10]), 84.9%. Also, in assay [2], the Her2 level is 104% (inactive). In addition, in assay [6] (H69AR cells + 2 uM doxorubicin), the differential viability (reversal) is 2.96% (inactive). Moreover, the inhibition was -3.64% (inactive) in assay [7] and -2.86% (inactive) in assay [8].

In the case of `Cc1ccc(S(=O)(=O)NCCC(=O)OCn2nnc3ccccc3c2=O)cc1`, the viability was 95.5% in assay [1]; 95.5% (inactive) in assay [3]; 83.8% (inactive) in assay [4]; 95.1% (inactive) in assay [5]; 108% in assay [6] (setting [9]); 95.1% in assay [6] (setting [10]). For the same compound, the Her2 level in assay [2] was 82.5% (inactive). For the same compound, in assay [6] (H69AR cells + 2 uM doxorubicin), the differential viability (reversal) was -13.1% (inactive). The inhibition in assay [7] was -2.37% (inactive); in assay [8] it was 1.27% (inactive).

With `CC(C)CCNC(=O)NC(=O)CSc1nnc(COc2ccccc2Cl)o1`, the viability in assay [1] was 99%; in assay [3], 99% (inactive); in assay [4] it was 81% (inactive); in assay [5], 93% (inactive); in assay [6] (setting [9]), 87.1%; in assay [6] (setting [10]), 93%. In addition, in assay [2], the Her2 level is 80.5% (inactive). In assay [6] (H69AR cells + 2 uM doxorubicin), the differential viability (reversal) was 5.9% (inactive). Moreover, the results for the inhibition in assay [7] and in assay [8] were -2.24% (inactive) and -5.87% (inactive), respectively.

On to `CN1/C(=C\C(=O)C(F)F)C(C)(C)c2ccccc21`, for which the viability in assay [1] was 90%; in assay [3], 90% (inactive); in assay [4] it was 99.5% (inactive); in assay [5], 107% (inactive); in assay [6] (setting [9]) it was 87.4%; in assay [6] (setting [10]) it was 107%. In assay [2], the Her2 level is 100% (inactive). For the same compound, the differential viability (reversal) in assay [6] (H69AR cells + 2 uM doxorubicin) is 19.5% (inactive). In addition, the inhibition in assay [7] was -0.53% (inactive); in assay [8], 1.77% (inactive).

As to `CCCCCc1c(C)nc(N2CCc3ccccc32)[nH]c1=O`, the viability is 92.5% in assay [1]; 92.5% (inactive) in assay [3]; 57.4% (inactive) in assay [4]; 94.6% (inactive) in assay [5]; 95.2% in assay [6] (setting [9]); 94.6% in assay [6] (setting [10]). In assay [2], the Her2 level is 90% (inactive). In assay [6] (H69AR cells + 2 uM doxorubicin), the differential viability (reversal) is -0.605% (inactive). Moreover, the inhibition in assay [7] was -0.68% (inactive); in assay [8], 3.17% (inactive).

For the compound `O=C(CSc1nc2ccsc2c(=O)n1NC(=O)c1ccccc1)Nc1nccs1`, the viability in assay [1] is 105%; in assay [3], 105% (inactive); in assay [4], 96.9% (inactive); in assay [5], 100% (inactive); in assay [6] (setting [9]) it was 98%; in assay [6] (setting [10]) it was 100%. In addition, the Her2 level in assay [2] was 86.5% (inactive). The differential viability (reversal) in assay [6] (H69AR cells + 2 uM doxorubicin) was 2.06% (inactive). Further, the inhibition in assay [7] is -4.74% (inactive); in assay [8], -2.83% (inactive).

In the case of `Cc1cc(C)n2nc(S(=O)(=O)N(C)Cc3ccccc3)nc2n1`, the viability is 80% in assay [1]; 80% (inactive) in assay [3]; 122% (inactive) in assay [4]; 93.4% (inactive) in assay [5]; 89.2% in assay [6] (setting [9]); 93.4% in assay [6] (setting [10]). In addition, the Her2 level in assay [2] was 91% (inactive). The differential viability (reversal) in assay [6] (H69AR cells + 2 uM doxorubicin) is 4.15% (inactive). For the same compound, the inhibition in assay [7] is -7.16% (inactive); in assay [8] it was -5.67% (inactive).

As for `O=c1c[n+]([O-])c2ccccc2n1OCc1c(F)cccc1F`, the viability was 90.5% in assay [1]; 90.5% (inactive) in assay [3]; 93.4% (inactive) in assay [4]; 88.2% (inactive) in assay [5]; 86.3% in assay [6] (setting [9]); 88.2% in assay [6] (setting [10]). Moreover, the Her2 level in assay [2] was 70.5% (inactive). The differential viability (reversal) in assay [6] (H69AR cells + 2 uM doxorubicin) is 1.98% (inactive). Besides, the values for the inhibition in assay [7] and in assay [8] were -3.33% (inactive) and -1.59% (inactive), respectively.

For `COc1ccccc1N=Cc1nc(-c2ccccc2)oc1OC(C)=O`, the viability is 99% in assay [1]; 99% (inactive) in assay [3]; 79.2% (inactive) in assay [4]; 63.1% (inactive) in assay [5]; 76.8% in assay [6] (setting [9]); 63.1% in assay [6] (setting [10]). In addition, the Her2 level in assay [2] is 82.5% (inactive). Besides, in assay [6] (H69AR cells + 2 uM doxorubicin), the differential viability (reversal) was -13.8% (inactive). Also, the results for the inhibition in assay [7] and in assay [8] were -4.61% (inactive) and -2.38% (inactive), respectively.

For the compound `COc1cc(-c2nn3c(-c4cccnc4)nnc3s2)cc(OC)c1OC`, the viability in assay [1] is 101%; in assay [3], 101% (inactive); in assay [4] it was 90.3% (inactive); in assay [5], 92.6% (inactive); in assay [6] (setting [9]), 85.8%; in assay [6] (setting [10]), 92.6%. Besides, the Her2 level in assay [2] is 98.5% (inactive). In addition, the differential viability (reversal) in assay [6] (H69AR cells + 2 uM doxorubicin) was 6.8% (inactive). Also, the figures for the inhibition in assay [7] and in assay [8] were -4.87% (inactive) and -4.35% (inactive), respectively.

In general, viability refers to a read-out of living cells in per cent, often relative to untreated cells. One may read the inhibition as the relative decrease from the control value, in per cent.

These data come from PubChem BioAssay.
